In ChEMBL document CHEMBL1122709, “Synthesis and biological activity of a new class of cytotoxic agents: N-(3-oxoprop-1-enyl)-substituted pyrimidines and purines” (J Med Chem, 1984):

Columns and labels:
HeLa [1] = assay: Inhibition of macromolecular synthesis in HeLa cells assayed by the incorporation of radioactive leucine into protein; assay type: functional, cell-based; conditions: Homo sapiens
How it was run: (§1)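 HeLa S3 suspension culture in MEM with 5% fetal calf serum and 2 mM L-glutamine. Cells incubated with 0.5 μCi of labeled precursor: [methyl-3H]thymidine for DNA, [5,6-3H]uridine (40 Ci/mmol) for RNA, L-[4,5-3H]leucine (56 Ci/mmol) for protein. Synthesis rate taken as precursor uptake into cold TCA-insoluble material.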

HeLa [2] = assay: Inhibition of macromolecular synthesis in HeLa cells assayed by the incorporation of radioactive uridine into RNA; assay type: functional, cell-based; conditions: Homo sapiens; how it was run: as §1
HeLa [3] = assay: Inhibition of macromolecular synthesis in HeLa cells assayed by the incorporation of radioactive thymidine into DNA; assay type: functional, cell-based; conditions: Homo sapiens; how it was run: as §1
HeLa [4] = assay: Inhibition of HeLa cells growth (cytotoxicity); assay type: functional; conditions: Homo sapiens, read-out: ID50 (the source's name)
How it was run: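 HeLa cells in complete medium, grown to 1.7 × 10^5/mL (100 mL culture). Incubated 16 h with varying concentrations of inhibitor, then growth inhibition assessed.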

[5] = Compound was evaluated for its half-life when nucleophile was added in solution buffered at pH 7.2 in the presence of aminoethanol; assay type: ADME; conditions: buffered solution with added nucleophile (aminoethanol)
How it was run: (§2)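 Half-life of each compound measured in aqueous solution buffered at pH 7.2 with a nucleophile, glutathione or aminoethanol, added. Reaction followed kinetically as disappearance of the propenal.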

[6] = Compound was evaluated for its half-life when nucleophile was added in solution buffered at pH 7.2 in the presence of glutathione; assay type: ADME; conditions: buffered solution with added nucleophile (glutathione); how it was run: as §2

With `CCOC(=O)/C=C/n1cnc2c(N)ncnc21` the IC50 (HeLa [1]) was 100 µM, the IC50 (HeLa [2]) was 100 µM and the IC50 (HeLa [3]) was 60 µM.
`Nc1ccn(/C=C/C=O)c(=O)n1` gave an IC50 (HeLa [1]) greater than 100 µM, an IC50 (HeLa [4]) of 15 µM and an IC50 (HeLa [2]) greater than 100 µM. It also gave an IC50 (HeLa [3]) greater than 100 µM.
For `Cc1cn(C)c(=O)n(/C=C/C=O)c1=O`, the IC50 (HeLa [1]) was 15 µM, the IC50 (HeLa [4]) was 3 µM and the IC50 (HeLa [2]) was 15 µM. The IC50 (HeLa [3]) was 10 µM.
For `Cc1cn([C@@H]2O[C@H](CO)[C@@H](O)[C@@H]2O)c(=O)n(/C=C/C=O)c1=O`, the IC50 (HeLa [1]) was greater than 100 µM, the IC50 (HeLa [4]) was 40 µM and the IC50 (HeLa [2]) was 100 µM. For the same compound, the IC50 (HeLa [3]) was 40 µM.
In the case of `Nc1ncnc2c1ncn2/C=C/C=O`, the IC50 (HeLa [1]) is reported as greater than 100 µM, the IC50 (HeLa [4]) is reported as 2 µM and the IC50 (HeLa [2]) is reported as greater than 100 µM. It also gave a half-life [5] of 15 h, a half-life [6] of 2.1 min and an IC50 (HeLa [3]) of 30 µM.
For `O=C/C=C/n1cc(F)c(=O)[nH]c1=O`, the IC50 (HeLa [1]) was 40 µM, the IC50 (HeLa [4]) was 3 µM and the IC50 (HeLa [2]) was 90 µM. The IC50 (HeLa [3]) was 60 µM.
`Cc1cn([C@H]2C[C@H](O)[C@@H](CO)O2)c(=O)n(/C=C/C=O)c1=O` gave an IC50 (HeLa [1]) of 15 µM, an IC50 (HeLa [4]) of 1 µM and an IC50 (HeLa [2]) of 20 µM. It also gave a half-life [5] of 25 h, a half-life [6] of 8 min and an IC50 (HeLa [3]) of 0.5 µM.
`O=C/C=C/n1c(=O)ccn(C2O[C@H](CO)[C@@H](O)[C@H]2O)c1=O` (stereo partly drawn) showed an IC50 (HeLa [1]) greater than 100 µM, an IC50 (HeLa [4]) of 9 µM and an IC50 (HeLa [2]) of 3 µM. It also gave an IC50 (HeLa [3]) of 10 µM.
Compound `O=C/C=C/n1c(=O)c(I)cn([C@H]2C[C@H](O)[C@@H](CO)O2)c1=O` has an IC50 (HeLa [1]) of 15 µM, an IC50 (HeLa [4]) of 20 µM and an IC50 (HeLa [2]) of 80 µM. For the same compound, the IC50 (HeLa [3]) was 0.3 µM.
For `Nc1nc(O)c2ncn(/C=C/C=O)c2n1`, the IC50 (HeLa [1]) was greater than 100 µM, the IC50 (HeLa [4]) was 24 µM and the IC50 (HeLa [2]) was 50 µM. The IC50 (HeLa [3]) was greater than 100 µM.
For `O=C/C=C/n1cc(C(F)(F)F)c(=O)[nH]c1=O`, the IC50 (HeLa [1]) was 80 µM, the IC50 (HeLa [2]) was greater than 100 µM and the IC50 (HeLa [3]) was 60 µM.
In the case of `Cc1cn(/C=C/C=N/O)c(=O)[nH]c1=O`, the IC50 (HeLa [1]) is reported as greater than 100 µM, the IC50 (HeLa [2]) is reported as greater than 100 µM and the IC50 (HeLa [3]) is reported as greater than 100 µM.
In the case of `CC(=O)/C=C/n1cc(C)c(=O)[nH]c1=O`, the IC50 (HeLa [1]) is reported as greater than 100 µM, the IC50 (HeLa [2]) is reported as greater than 100 µM and the IC50 (HeLa [3]) is reported as greater than 100 µM.
In the case of `N#C/C=C/n1c(=O)ccn([C@H]2C[C@H](O)[C@@H](CO)O2)c1=O`, the IC50 (HeLa [1]) is reported as greater than 100 µM, the IC50 (HeLa [2]) is reported as 100 µM and the IC50 (HeLa [3]) is reported as 100 µM.
Work on `O=C/C=C/n1ccc(=O)[nH]c1=O` yielded an IC50 (HeLa [1]) of 30 µM, an IC50 (HeLa [4]) of 4 µM and an IC50 (HeLa [2]) of 30 µM. The IC50 (HeLa [3]) was 30 µM.
With `Cc1cn(/C=C/C#N)c(=O)[nH]c1=O` the IC50 (HeLa [1]) was greater than 100 µM, the IC50 (HeLa [2]) was greater than 100 µM and the IC50 (HeLa [3]) was greater than 100 µM.
In the case of `Cc1cn(/C=C/CO)c(=O)[nH]c1=O`, the IC50 (HeLa [1]) is reported as greater than 100 µM, the IC50 (HeLa [2]) is reported as greater than 100 µM and the IC50 (HeLa [3]) is reported as greater than 100 µM.
With `Cc1cn(/C=C/C=O)c(=O)[nH]c1=O` the IC50 (HeLa [1]) was 25 µM, the IC50 (HeLa [4]) was 1 µM and the IC50 (HeLa [2]) was 100 µM. The half-life [5] was 18 h, the half-life [6] was 3.5 min and the IC50 (HeLa [3]) was 23 µM.
Compound `O=C/C=C/n1cc(CO)c(=O)[nH]c1=O` has an IC50 (HeLa [1]) greater than 100 µM, an IC50 (HeLa [2]) greater than 100 µM and an IC50 (HeLa [3]) greater than 100 µM.
`Cc1cn(COCCO)c(=O)n(/C=C/C=O)c1=O` gave an IC50 (HeLa [1]) of 20 µM, an IC50 (HeLa [4]) of 6 µM and an IC50 (HeLa [2]) of 20 µM. It also gave an IC50 (HeLa [3]) of 20 µM.
For `Cc1cn([C@@H]2O[C@H](CO)[C@@H](O)[C@H]2O)c(=O)n(/C=C/C=O)c1=O`, the IC50 (HeLa [1]) was greater than 100 µM, the IC50 (HeLa [2]) was 100 µM and the IC50 (HeLa [3]) was greater than 100 µM.
`Cc1cn([C@H]2C[C@H](O)[C@@H](CO)O2)c(=O)n(/C=C/CO)c1=O` gave an IC50 (HeLa [1]) greater than 100 µM, an IC50 (HeLa [4]) of 60 µM and an IC50 (HeLa [2]) of 5 µM. For the same compound, the IC50 (HeLa [3]) was 5 µM.
`CC(=O)/C=C/n1c(=O)ccn([C@H]2C[C@H](O)[C@@H](CO)O2)c1=O` gave an IC50 (HeLa [1]) greater than 100 µM, an IC50 (HeLa [4]) of 6 µM and an IC50 (HeLa [2]) of 6 µM. It also gave an IC50 (HeLa [3]) of 1.5 µM.
For `O=C/C=C/n1c(=O)ccn([C@H]2C[C@H](O)[C@@H](CO)O2)c1=O`, the IC50 (HeLa [1]) was 15 µM, the IC50 (HeLa [4]) was 1 µM and the IC50 (HeLa [2]) was 15 µM. It also gave an IC50 (HeLa [3]) of 0.8 µM.
